# Experimental data taken from ChEMBL document CHEMBL1777755, “A new iridoid and effect on the rat aortic vascular smooth muscle cell proliferation of isolated compounds from Buddleja officinalis” (Bioorg Med Chem Lett, 2011).
# Activity calls are given as the source filed them. The rule behind the calls is not given here.
# Key:
# VSMC [1] = test: (§1) Antiproliferative activity against PDGF-BB-induced rat VSMC proliferation at 50 uM after 24 hrs by WST1 (CCK-8) assay; format: functional
# Method in brief: (§2)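 Rat aortic VSMCs were seeded at 4 × 10^4 cells/well and grown 48 h in DMEM with 10% FBS. They were then held 24 h in serum-free medium with compounds (0–50 µM), then stimulated 24 h. The methods footnote gives the stimulus as 5% FBS; the figure legends give 25 ng/mL PDGF-BB. WST-1 was added at 22 h for 2 h, and OD read at 450 nm. AG1295 (1 µM) served as positive control; mean ± SD, n = 4.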
# [2] = Cytotoxicity against PDGF-BB-induced rat VSMC at 50 uM
# VSMC [3] = test: (§3) Antiproliferative activity against PDGF-BB-induced rat VSMC proliferation at 10 uM after 24 hrs by WST1 (CCK-8) assay; format: functional; method in brief: as §2
# VSMC [4] = test: Antiproliferative activity against PDGF-BB-induced rat VSMC proliferation after 24 hrs by WST1 (CCK-8) assay; format: functional; method in brief: as §2
# [5] = Antiproliferative activity against PDGF-BB-induced rat VSMC proliferation at 30 uM after 24 hrs by WST1 (CCK-8) assay; format: functional; method in brief: as §2
# [6] = as §1; format: functional; method in brief: as §2
# [7] = as §3; format: functional; method in brief: as §2
Compound,Activity (VSMC [1]),Activity [2],Activity (VSMC [3]),Activity (VSMC [4]),also measured
COc1cc(C(=O)O[C@@H]2C[C@](C)(O)[C@H]3[C@H](O[C@@H]4O[C@H](CO)[C@@H](O)[C@H](O)[C@H]4O)OC=C[C@H]32)ccc1O,Active,Non-toxic,inactive,Dose-dependent effect,–
C[C@@H]1O[C@@H](OC[C@H]2O[C@@H](OCCc3ccc(O)c(O)c3)[C@H](O)[C@@H](O[C@@H]3O[C@@H](C)[C@H](O)[C@@H](O)[C@H]3O)[C@@H]2OC(=O)/C=C/c2ccc(O)c(O)c2)[C@H](O)[C@H](O)[C@H]1O,inactive,–,–,–,–
C[C@@H]1O[C@@H](O[C@@H]2[C@@H](O)[C@H](OCCc3ccc(O)c(O)c3)O[C@H](CO)[C@H]2O)[C@H](O)[C@H](O)[C@H]1O,inactive,–,–,–,–
C[C@@H]1O[C@@H](O[C@@H]2[C@@H](O)[C@H](OCCc3ccc(O)c(O)c3)O[C@H](CO)[C@H]2OC(=O)/C=C/c2ccc(O)c(O)c2)[C@H](O)[C@H](O)[C@H]1O,inactive,–,–,–,–
C[C@H]1O[C@H](O[C@@H]2[C@@H](O)[C@H](OCCc3ccc(O)c(O)c3)O[C@H](CO[C@H]3O[C@@H](CO)[C@H](O)[C@@H](O)[C@@H]3O)[C@H]2OC(=O)/C=C/c2ccc(O)c(O)c2)[C@@H](O)[C@@H](O)[C@@H]1O,inactive,–,–,–,–
OC[C@H]1O[C@@H](OCCc2ccc(O)cc2)[C@H](O)[C@@H](O)[C@@H]1O,inactive,–,–,–,–
OC[C@H]1O[C@@H](OCCc2ccccc2)[C@H](O)[C@@H](O)[C@@H]1O,inactive,–,–,–,–
COc1ccc(-c2cc(=O)c3c(O)cc(O[C@@H]4O[C@H](CO[C@@H]5O[C@@H](C)[C@H](O)[C@@H](O)[C@H]5O)[C@@H](O)[C@H](O)[C@H]4O)cc3o2)cc1 [ACACIIN],Active,Non-toxic,inactive,Dose-dependent effect,inhibition at 30 µM [5]: 21.2%
O=c1cc(-c2ccc(O)cc2)oc2cc(O)cc(O)c12 [APIGENIN],–,Toxic,inactive,–,–
C=C[C@](C)(O)CC/C=C(\C)CO[C@@H]1O[C@H](CO)[C@@H](O)[C@H](O)[C@H]1O [BETULALBUSIDES A],Active,Non-toxic,inactive,Dose-dependent effect,–
CO[C@@H]1C=C2[C@@H]3CC(C)(C)CC[C@]3(CO)[C@@H](O)C[C@@]2(C)[C@]2(C)CC[C@H]3[C@](C)(CO)[C@@H](O[C@@H]4O[C@H](C)[C@H](O)[C@H](O[C@@H]5O[C@H](CO)[C@@H](O[C@@H]6O[C@@H](C)[C@H](O)[C@@H](O)[C@H]6O)[C@H](O)[C@H]5O)[C@H]4O[C@@H]4O[C@H](CO)[C@@H](O)[C@H](O)[C@H]4O)CC[C@]3(C)[C@@H]12 [BUDDLEJASAPONIN IA],–,Toxic,–,–,–
C[C@H]1O[C@@H](O[C@H]2CC[C@@]3(C)[C@@H](CC[C@]4(C)[C@@H]3C=C[C@]35OC[C@@]6(CCC(C)(C)C[C@H]63)[C@@H](O)C[C@]54C)[C@]2(C)CO)[C@H](O)[C@@H](O[C@@H]2O[C@H](CO)[C@@H](O)[C@H](O)[C@H]2O)[C@H]1O[C@@H]1OC[C@@H](O)[C@H](O)[C@H]1O [BUDDLEJASAPONIN III],–,Toxic,–,–,–
CO[C@@H]1C=C2[C@@H]3CC(C)(C)CC[C@]3(OC)[C@@H](O)C[C@@]2(C)[C@]2(C)CC[C@H]3[C@](C)(CO)[C@@H](O[C@@H]4O[C@H](C)[C@H](O)[C@H](O[C@@H]5O[C@H](CO)[C@@H](O)[C@H](O)[C@H]5O)[C@H]4O[C@@H]4O[C@H](CO)[C@@H](O)[C@H](O)[C@H]4O)CC[C@]3(C)[C@@H]12 [BUDDLEJASAPONIN IVA],–,Toxic,–,–,–
C[C@H]1O[C@@H](O[C@H]2CC[C@@]3(C)[C@@H](CC[C@]4(C)[C@@H]3C=C[C@]35OC[C@@]6(CCC(C)(C)C[C@H]63)[C@@H](O)C[C@]54C)[C@]2(C)CO)[C@H](O[C@@H]2O[C@H](CO)[C@@H](O)[C@H](O)[C@H]2O)[C@@H](O[C@@H]2O[C@H](CO)[C@@H](O)[C@H](O)[C@H]2O)[C@H]1O [BUDDLEJASAPONIN IV],–,Toxic,–,–,–
C[C@@H]1O[C@@H](O[C@H]2[C@H](O)[C@@H](O)[C@H](O[C@H]3[C@@H](O)[C@@H](C)O[C@@H](O[C@H]4CC[C@@]5(C)[C@@H](CC[C@]6(C)[C@@H]5C=C[C@]57OC[C@@]8(CCC(C)(C)C[C@H]85)[C@@H](O)C[C@]76C)[C@]4(C)CO)[C@@H]3O[C@@H]3O[C@H](CO)[C@@H](O)[C@H](O)[C@H]3O)O[C@@H]2CO)[C@H](O)[C@H](O)[C@H]1O [BUDDLEJASAPONIN I],–,Toxic,–,–,–
COc1ccc(/C=C/C(=O)O[C@@H]2[C@@H](OC(C)=O)[C@@H](O)[C@H](O[C@H]3[C@@H]4C=CO[C@@H](O[C@@H]5O[C@H](CO)[C@@H](O)[C@H](O)[C@H]5O)[C@@H]4[C@@]4(CO)O[C@@H]34)O[C@H]2C)cc1 [BUDDLEJOSIDE A4],Active,Non-toxic,inactive,Dose-dependent effect,–
C[C@@H]1O[C@@H](OC[C@H]2O[C@@H](Oc3cc(O)c4c(=O)cc(-c5ccc(O)cc5)oc4c3)[C@H](O)[C@@H](O)[C@@H]2O)[C@H](O)[C@H](O)[C@H]1O [ISORHOIFOLIN],Active,Non-toxic,inactive,Dose-dependent effect,inhibition at 30 µM [5]: 22.6%
CO[C@H]1[C@@H]2C=CO[C@@H](O[C@@H]3O[C@H](CO)[C@@H](O)[C@H](O)[C@H]3O)[C@@H]2[C@@]2(CO)O[C@@H]12 [METHYLCATALPOL],Active,Non-toxic,–,Dose-dependent effect,–
CO[C@H]1[C@@H]2C[C@@H]3OC[C@](O)([C@H]2[C@H](O[C@@H]2O[C@H](CO)[C@@H](O)[C@H](O)[C@H]2O)O3)[C@@H]1O [METHYLSCUTELLOSIDE],–,Non-toxic,–,Dose-dependent effect,inhibition at 30 µM [5]: 42%; inhibition at 50 µM [6]: 79.6%; inhibition at 10 µM [7]: 39.1%
CO[C@@H]1C=C2[C@@H]3CC(C)(C)CC[C@]3(CO)CC[C@@]2(C)[C@]2(C)CC[C@H]3[C@](C)(CO)[C@@H](O[C@@H]4O[C@H](C)[C@H](O)[C@H](O[C@@H]5O[C@H](CO)[C@@H](O[C@@H]6O[C@@H](C)[C@H](O)[C@@H](O)[C@H]6O)[C@H](O)[C@H]5O)[C@H]4O[C@@H]4O[C@H](CO)[C@@H](O)[C@H](O)[C@H]4O)CC[C@]3(C)[C@@H]12 [MIMENGOSIDE B],–,Toxic,–,–,–
